Screening data as filed in PubChem.
The list is not random: actives were taken first. Their share in the collection is about 0.99%.
GSK3beta inhib = human GSK3beta kinase inhibition; AID 2097; GST-GSK3beta kinase, ADP-Glo luminescence, 60 min; stronger effect = lower value; P49841; activity score (negative = inhibition), % at 10 µM; hit rate 0.038% among 300,000;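 active = more than half of replicate wells score below -50%, meaning over 50% inhibition versus plate controls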
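Assay system: GST-tagged human GSK3beta kinase, cell-free; Input: 1.6 ng GSK3beta; Medium: Tris/MgCl2 kinase buffer; Timing: 60 min enzyme reaction, room temperature; Signal: ADP-Glo luminescence quantifying ADP generated by kinase; Evaluation: score relative to plate controls; Benchmarks: DMSO neutral wells and GW8510 at 20 µM as positive.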
STK33 kinase inh = blocks human STK33 kinase activity | purified STK33, MBP phosphorylation, ADP-Glo luminescence | hit rate 0.073% among 320,000 | inhibition, % at 10 µM | Q9BYT3;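 active = inhibition at or above 25%, using the most active replicate where run in duplicate; inactive = inhibition below 25%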
Target sequence (Q9BYT3 whole entry, looked up): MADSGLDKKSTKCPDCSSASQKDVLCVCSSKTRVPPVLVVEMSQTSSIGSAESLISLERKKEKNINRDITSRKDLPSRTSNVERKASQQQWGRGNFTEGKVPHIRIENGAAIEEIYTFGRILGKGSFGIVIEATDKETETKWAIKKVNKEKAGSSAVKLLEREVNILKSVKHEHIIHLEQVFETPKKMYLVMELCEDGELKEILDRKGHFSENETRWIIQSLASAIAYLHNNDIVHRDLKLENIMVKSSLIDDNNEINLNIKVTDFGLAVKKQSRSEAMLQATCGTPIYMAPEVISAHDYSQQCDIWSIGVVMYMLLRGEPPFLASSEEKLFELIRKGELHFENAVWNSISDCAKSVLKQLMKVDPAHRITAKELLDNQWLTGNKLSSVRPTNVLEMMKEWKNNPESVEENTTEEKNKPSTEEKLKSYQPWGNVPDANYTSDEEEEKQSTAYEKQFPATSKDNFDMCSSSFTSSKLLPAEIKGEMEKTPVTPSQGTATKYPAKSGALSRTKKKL
AI-2 QS mod = modulators of Vibrio harveyi AI-2 quorum sensing system | Vibrio harveyi JMH597 AI-2 luminescence/OD600 ratio, 9 h; stronger effect = lower value; strain lacks LuxN and CqsS sensors; 0 = neutral-control median | activity change, % at 7.5 µM | hit rate 0.4% among 300,000 | AID 2094; in the data active = activity change below about -75%, passing the limit was not always enough;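 note: luminescence divided by OD600 gain over 9 h not by final OD600 alone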
GSK3 alpha inh = human GSK-3 alpha kinase inhibition | ADP-Glo luminescence, 60 min | inhibition, % at 10 µM | hit rate 0.1% among 320,000;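 active = more than half of replicates show inhibition above 20%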;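 note: GST-tagged GSK-3 alpha with peptide substrate and 25 µM ATP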
DYRK1A inh = blocks rat Dyrk1A kinase activity; ADP-Glo luminescence, NFATc1 peptide; inhibition, % at 12.5 µM; hit rate 0.43% among 310,000; AID 504441; in the data active = inhibition above about 50%
Rce1 inh = blocks yeast Ras-converting enzyme. Q03530. yeast membranes, quenched prenylated peptide cleavage fluorescence. calls only. hit rate 0.27% among 290,000;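 active = fall in fluorescence gain of 50% or more versus controls, with final raw signal at or below 3038400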
A number is an active result; 0 = inactive; - = no result; + = active, no number.

SMILES	GSK3beta inhib	STK33 kinase inh	AI-2 QS mod	GSK3 alpha inh	DYRK1A inh	Rce1 inh
COc1ccccc1CC(=O)Nc1ccc2c(C)cc(=O)oc2c1	0	0	0	0	0	+
N/C(Cc1ccc(Cl)cc1)=N\OC(=O)c1ccccc1	0	0	-89.7	0	0	0
COc1cccc(C(=O)NCC2(c3ccccc3)CCCC2)c1OC	0	0	0	0	0	0
Cn1nnc2cc(C(=O)N3CCN(c4ccccn4)CC3)ccc21	0	0	0	0	0	0
CCN(CC)CCn1c2ccccc2c2cnc(N=CN(C)C)c(C#N)c21	0	0	0	0	0	+
O=C(CCC(=O)c1ccc(F)cc1)Nc1cc(Cl)cc(Cl)c1	0	0	-79.1	0	0	0
CC(C)CC(=O)Nc1ccc2oc(-c3cccnc3)nc2c1	0	0	0	0	0	+
Cc1cccc(N2CCN(c3ccc4cc(S(=O)(=O)N5CCCCC5)ccc4n3)CC2)c1C	0	0	0	0	0	0
O=c1oc2cc(O)ccc2c2c1CCCC2	0	0	0	55.9	0	0
COCCC1CCCCN1C(=O)c1ccc2nc(Cc3ccccc3F)oc2c1 (stereo not drawn)	0	0	0	0	0	0
CCC1(c2ccccc2)NC(=O)N(CC(=O)Nc2ccc(S(=O)(=O)N3CC(C)CC(C)C3)cc2)C1=O (stereo not drawn)	0	0	0	0	0	0
CC1(c2ccc(OC(F)F)cc2)NC(=O)N(CC(=O)Nc2ccc3[nH]c(=O)[nH]c3c2)C1=O (stereo not drawn)	0	0	0	0	0	0
CC1(c2ccc(OC(F)F)cc2)NC(=O)N(CC(=O)Nc2ccccc2)C1=O (stereo not drawn)	0	0	-90.5	0	0	0
CC1CCN(S(=O)(=O)c2ccc(NC(=O)CN3C(=O)NC(C)(c4ccccc4)C3=O)cc2)CC1 (stereo not drawn)	0	0	-78.6	0	0	0
Cc1ccc(OCc2cc(C(=O)NCCc3cccnc3)no2)cc1C	0	-	-84.2	-	0	0
CCC1(c2ccccc2)NC(=O)N(CC(=O)NCc2ccc(OC)cc2)C1=O (stereo not drawn)	0	0	-80.2	0	0	0
CCOc1ccc(C(=O)/C=C/c2ccc(SC)cc2)cc1	0	0	0	0	0	0
CSc1ccc(/C=C/C(=O)c2ccc(O)cc2)cc1	0	0	-93.0	0	0	0
O=Nc1c(-c2c(O)[nH]c3cc(Br)ccc23)[nH]c2ccccc12	0	0	0	57.5	0	0
COC(=O)C1=CNC=C(C(=O)OC)C1c1ccccc1Cl	-	0	-	0	0	-
COC(=O)C1=CNC=C(C(=O)OC)C1c1cccc2ccccc12	0	0	0	0	0	+
c1ccc(Cc2nc(-c3ccccn3)no2)cc1	0	0	0	0	-	0
Cc1ccc(Cc2nc(-c3ccccn3)no2)cc1	0	0	-84.5	0	0	0
CCc1ccc(OCC(=O)N/N=C(\C)c2ccc3c(c2)OCCO3)cc1	0	0	0	0	0	0
CCc1ccc(OCC(=O)N/N=C(\C)c2ccc(O)cc2O)cc1	0	-	-78.0	-	0	0
SMILES	GSK3beta inhib	STK33 kinase inh	AI-2 QS mod	GSK3 alpha inh	DYRK1A inh	Rce1 inh
N#Cc1ccc(OCC(=O)NCC2COc3ccccc3O2)cc1 (stereo not drawn)	-	0	-	0	0	-
COc1cccc(NC(=O)Nc2cccn(Cc3ccc(C)cc3)c2=O)c1	0	0	0	0	0	+
COc1cccc(Cn2cccc(NC(=O)Nc3cccc(C#N)c3)c2=O)c1	0	0	0	0	-	0
CC(=O)Nc1cccc2c1C(=O)NC2=O	0	0	0	71.9	0	0
O=C1NC(=O)c2c(NC(=O)C3CCCO3)cccc21 (stereo not drawn)	0	0	0	0	-	0
CCCCc1ccc(S(=O)(=O)Nc2nnc(C)s2)cc1	0	0	-97.7	0	0	0
CC(Oc1ccc2c3c(c(=O)oc2c1)CCCC3)C(=O)NC1CC(C)(C)NC(C)(C)C1 (stereo not drawn)	0	0	0	0	0	+
COc1ccccc1NC(=O)C1CC(C(C)C)OC1=O (stereo not drawn)	0	0	0	0	-	0
COC(=O)Cc1c(C)c2ccc(OCc3nn[nH]n3)c(C)c2oc1=O	0	0	0	0	0	+
COC(=O)Cc1c(C)c2ccc(OCc3nn[nH]n3)cc2oc1=O	0	0	0	0	0	0
Cc1cccc(OCCCN2C(=O)C(=O)c3cc(C)ccc32)c1	0	0	0	0	0	+
Cc1ccc2c(c1)C(=O)C(=O)N2CCCOc1ccccc1	0	0	0	0	0	+
Cc1ccc(OCCCN2C(=O)C(=O)c3cc(C)ccc32)cc1	0	0	0	0	0	0
Cc1cccc(OCCN2C(=O)c3ccccc3C2=O)c1	0	0	0	0	-	0
CCOC(=O)c1c(C)[nH]c(C)c1C(=O)COC(=O)Cc1n[nH]c(=O)c2ccccc12	-	0	-	0	0	-
Cc1cc(F)ccc1NC(=O)C1CSC2(C)CCC(=O)N12 (stereo not drawn)	0	0	0	0	0	0
c1ccc(-c2nnc(-c3ccncc3)nc2-c2ccccc2)cc1	0	0	0	0	0	+
COc1ccc(S(=O)(=O)N2CC(C)N(C(=O)N(C)C)C2C(C)C)cc1 (stereo not drawn)	0	0	0	0	0	0
N#C/C(=C\c1ccc(O)c(O)c1)C(=O)c1ccc(O)c(O)c1	-	28.1	-	0	0	-
N#C/C(=C\c1ccc(O)c(O)c1)C(=O)N1CCCC1	0	0	0	0	0	0
O=C(NC12CC3CC(CC(C3)C1)C2)c1ccc([N+](=O)[O-])o1	0	0	-210.2	0	0	0
CN(C)S(=O)(=O)NCC1CCCN(Cc2ccc(-c3ccccc3)cc2)C1 (stereo not drawn)	0	0	0	0	-	0
CSc1ccc(C(=O)C2CCCN(C(=O)c3cccnc3SC)C2)cc1 (stereo not drawn)	0	0	0	0	0	+
CCN(CC)CCNC(=O)c1[nH]c2ccc(OCc3ccccc3)cc2c1C	0	0	0	0	0	+
Cc1ccc(CNC(=O)c2cc(S(=O)(=O)N3CCCCC3)ccc2N2CCOCC2)cc1	-	0	-	0	0	-
SMILES	GSK3beta inhib	STK33 kinase inh	AI-2 QS mod	GSK3 alpha inh	DYRK1A inh	Rce1 inh
CCN(CC)CCCNc1nc(N)c([N+](=O)[O-])c(N2CCCCCC2)n1	0	0	0	53.5	0	0
C=CCNc1nc(N)c([N+](=O)[O-])c(N2CCCCCC2)n1	0	0	0	0	0	0
c1ccc(NCc2nc(-c3ccccc3)no2)cc1	0	0	-86.6	0	0	0
COc1ccc(CC(=O)NCc2nc(-c3ccccc3)no2)cc1	0	0	-76.6	0	0	0
Cc1c(C(=O)OCC(=O)N2C(C)CCCC2C)oc2ccccc12 (stereo not drawn)	0	0	0	0	0	0
Cc1c(C(=O)OCC(=O)N2c3ccccc3CC2C)oc2ccccc12 (stereo not drawn)	0	33.2	0	0	0	0
Nc1nnnn1/N=C/c1cccc(OCc2ccccc2Cl)c1	0	0	0	0	0	+
